Laboratory results from paper PMC10762718 (RSC Advances, 2024).

Tests used:
Type in all cases: cell-based
[1] = test system: MDA-MB-231 (human breast cancer) cells; assay: MTT cell viability assay, MDA-MB-231; conditions: for inhibition at 25 µM: MDA-MB-231
Summary of the method: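 MDA-MB-231 cells were grown as a monolayer in DMEM with 10% heat-inactivated FBS and 1% penicillin-streptomycin at 37 °C in humidified CO2, subcultured every third day with trypsin-EDTA, and used before passage 8. Cells were exposed 72 h to 10, 25 and 50 μM. Medium was removed, MTT added for 3 h at 37 °C, formazan dissolved in DMSO and read at 595 nm. Viability is relative to untreated control, triplicates, ±SD. IC50 comes from the viability-versus-concentration plot.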

[2] = test system: MCF-7 breast cancer cells; assay: MTT cell viability assay, MCF-7; conditions: Homo sapiens; for inhibition at 25 µM: MCF7; for IC50: MCF7, 72 h, read-out: IC50 against MCF-7 breast cancer cells line
Summary of the method: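 After medium removal, MTT was added for 3 h at 37 °C in CO2, formazan dissolved in DMSO and absorbance read at 595 nm. Viability is relative to untreated cells, triplicates, n = 3, ±SD. IC50 comes from plotting percent viability against concentration.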

[3] = MTT cell viability assay, normal MCF-10A cells; conditions: human, MCF-10A normal mammary epithelial cells
Summary of the method: (§1)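 Normal mammary epithelial MCF-10A cells were exposed to test compound at 25, 50 and 100 μM for 72 h. Cells were then given MTT after medium removal, 3 h at 37 °C in CO2. Formazan was dissolved in DMSO and absorbance read at 595 nm. Viability is expressed as percent of untreated control cells.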

[4] = test system: normal mammary epithelial MCF-10A cells; assay: MTT cell viability assay, normal MCF-10A cells; conditions: tested at 25, 50 and 100 μM
Summary of the method: as §1

MDA-MB-453 cells = assay: MTT cell viability assay, MDA-MB-453; conditions: for IC50 against MDA-MB-453 cells: tested at 1, 10 and 25 μM
Summary of the method: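 MDA-MB-453 (HER2-positive) cells were exposed to test compound at 1, 10 and 25 μM for 72 h. After medium removal, MTT was added for 3 h at 37 °C in CO2. Formazan was dissolved in DMSO and absorbance read at 595 nm. Percent viable cells are relative to untreated control cells.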

[5] = MDA-MB-231, 72 h, read-out: Cell viability (%) ±SD
[6] = MCF7, read-out: Cell viability (%) ±SD
[7] = Homo sapiens, MDA-MB-453, read-out: Cell viability (%) ±SD

SMILES | inhibition at 25 µM [1] | viability at 10 µM [1, 5] | viability at 25 µM [1, 5] | viability at 50 µM [1, 5] | inhibition at 25 µM [2] | IC50 [2] | viability at 1 µM [2, 6] | viability at 10 µM [2, 6] | viability at 25 µM [2, 6] | viability at 72 h, 25 µM [3] | viability at 72 h, 50 µM [3] | viability at 72 h, 100 µM [3] | growth inhibitory activity against normal breast epithelial cell (MCF-10A) [4] | viability at 1 µM (MDA-MB-453 cells; [7]) | viability at 10 µM (MDA-MB-453 cells; [7]) | viability at 25 µM (MDA-MB-453 cells; [7]) | IC50 against MDA-MB-453 cells (MDA-MB-453 cells) | further results
CC(=O)OC[C@@H]1O[C@H](n2cc(Cn3ccc4nc(-c5ccc(C(F)(F)F)cc5)cc(=O)n43)nn2)[C@@H](OC(C)=O)[C@H](OC(C)=O)[C@@H]1OC(C)=O (stereo in doubt) [Compound 36, (2S,3R,4R,5S,6S)-2-(Acetoxymethyl)-6-(4-((7-oxo-5-(4-(trifluoromethyl)phenyl)pyrazolo[1,5-a]pyrimidin-1(7H)-yl)methyl)-1H-1,2,3-triazol-1-yl)tetrahydro-2H-pyran-3,4,5-triyl triacetate] | ~50% | 70.4 ± 5.36% | 46.1 ± 3.32% | 41.2 ± 1.26% | ~50% | 4.93 µM | 52.3 ± 3.1% | 32.4 ± 0.9% | 28.1 ± 4.4% | 88.6 ± 1.5% | 86.1 ± 2.8% | 84.2 ± 3% | none of these compounds did have any growth inhibitory activity | 91.5 ± 4.6% | 82.9 ± 1.2% | 63.8 ± 1.7% | did not reach up to IC50 value | 
COc1ccc(-c2cc(=O)n3c(ccn3Cc3cn([C@H]4O[C@H](COC(C)=O)[C@@H](OC(C)=O)[C@H](OC(C)=O)[C@@H]4OC(C)=O)nn3)n2)cc1 [Compound 41, (2R,3R,4S,5S,6S)-2-(Acetoxymethyl)-6-(4-((5-(4-methoxyphenyl)-7-oxopyrazolo[1,5-a]pyrimidin-1(7H)-yl)methyl)-1H-1,2,3-triazol-1-yl)tetrahydro-2H-pyran-3,4,5-triyl triacetate] | ~50% | 66.7 ± 8.21% | 54.3 ± 6.12% | 44.2 ± 4.11% | ~50% | 21.8 µM | 72.8 ± 4.2% | 58.2 ± 3.8% | 48.1 ± 3.5% | 89.8 ± 2.8% | 84.2 ± 5.8% | 83 ± 1.5% | none of these compounds did have any growth inhibitory activity | 96.4 ± 4.8% | 77.4 ± 5.4% | 95.1 ± 35.7% | did not reach up to IC50 value | 
COc1ccc(-c2cc(=O)n3c(ccn3Cc3cn([C@H]4O[C@@H](COC(C)=O)[C@H](OC(C)=O)[C@@H](OC(C)=O)[C@@H]4OC(C)=O)nn3)n2)cc1 (stereo in doubt) [Compound 23, (2S,3S,4R,5S,6S)-2-(Acetoxymethyl)-6-(4-((5-(4-methoxyphenyl)-7-oxopyrazolo[1,5-a]pyrimidin-1(7H)-yl)methyl)-1H-1,2,3-triazol-1-yl)tetrahydro-2H-pyran-3,4,5-triyl triacetate] | ~50% | 65.1 ± 8.53% | 49 ± 9.19% | 34.3 ± 5.29% | ~50% | 9.24 µM | 66.7 ± 1.18% | 40.3 ± 3.6% | 31.7 ± 4% | 88.6 ± 1.5% | 86.3 ± 2.9% | 84.2 ± 3% | none of these compounds did have any growth inhibitory activity | 80.6 ± 8% | 88.4 ± 5.4% | 77.1 ± 5.7% | did not reach up to IC50 value | 
CC(=O)OC[C@@H]1O[C@H](n2cc(Cn3ccc4nc(-c5ccc6c(c5)OCO6)cc(=O)n43)nn2)[C@@H](OC(C)=O)[C@H](OC(C)=O)[C@H]1OC(C)=O (stereo in doubt) [Compound 30, (2S,3S,4R,5S,6S)-2-(Acetoxymethyl)-6-(4-((5-(benzo[d][1,3]dioxol-5-yl)-7-oxopyrazolo[1,5-a]pyrimidin-1(7H)-yl)methyl)-1H-1,2,3-triazol-1-yl)tetrahydro-2H-pyran-3,4,5-triyl triacetate] | ~50% | 86.6 ± 3.36% | 55.2 ± 7.06% | 42.8 ± 5.04% | ~50% | 18.5 µM | 78.2 ± 2.6% | 57.7 ± 2.4% | 42.3 ± 7.6% | 86.8 ± 5.3% | 84.8 ± 3% | 78.5 ± 3.4% | none of these compounds did have any growth inhibitory activity | 99.2 ± 8.1% | 74.8 ± 1.5% | 61.4 ± 3.2% | did not reach up to IC50 value | 
COc1ccc(-c2cc(=O)n3c(ccn3Cc3cn([C@H]4O[C@@H](COC(C)=O)[C@@H](OC(C)=O)[C@@H](OC(C)=O)[C@@H]4OC(C)=O)nn3)n2)cc1 (stereo in doubt) [Compound 32, (2S,3R,4R,5S,6S)-2-(Acetoxymethyl)-6-(4-((5-(4-methoxyphenyl)-7-oxopyrazolo[1,5-a]pyrimidin-1(7H)-yl)methyl)-1H-1,2,3-triazol-1-yl)tetrahydro-2H-pyran-3,4,5-triyl triacetate] |  | 92.5 ± 9.39% | 86.2 ± 8.63% | 72.5 ± 6.24% |  |  |  |  |  |  |  |  |  |  |  |  |  | 
CC(=O)OC[C@H]1O[C@H](n2cc(Cn3ccc4nc(-c5ccc(F)cc5)cc(=O)n43)nn2)[C@@H](OC(C)=O)[C@@H](OC(C)=O)[C@@H]1OC(C)=O [Compound 44, (2R,3R,4S,5S,6S)-2-(Acetoxymethyl)-6-(4-((5-(4-fluorophenyl)-7-oxopyrazolo[1,5-a]pyrimidin-1(7H)-yl)methyl)-1H-1,2,3-triazol-1-yl)tetrahydro-2H-pyran-3,4,5-triyl triacetate] |  | 98.4 ± 3.62% | 90.1 ± 6.77% | 89.6 ± 6.27% |  |  |  |  |  |  |  |  |  |  |  |  |  | 
COCCn1c2c([n+](Cc3cnccn3)c1C)C(=O)c1ccccc1C2=O [YM155, reference compound] |  |  |  |  |  |  |  |  |  |  |  |  |  |  |  |  |  | viability at 0.02 µM [1, 5]: 23.4 ± 3.13%; viability at 0.02 µM [2, 6]: 31.2 ± 1.7%; viability at 72 h, 0.02 µM [3]: 39.2 ± 1.6%; viability at 0.02 µM (MDA-MB-453 cells; [7]): 36.2 ± 1.5%
CC1=CC(=O)c2ccccc2C1=O [Menadione, menadione, reference compound] |  |  |  |  |  |  |  |  |  |  |  |  |  |  |  |  |  | viability at 20 µM [1, 5]: 23.8 ± 5.7%
CC(=O)OC[C@@H]1O[C@H](n2cc(Cn3ccc4nc(-c5ccc(Br)cc5)cc(=O)n43)nn2)[C@@H](OC(C)=O)[C@H](OC(C)=O)[C@H]1OC(C)=O (stereo in doubt) [Compound 24, (2S,3S,4R,5S,6S)-2-(Acetoxymethyl)-6-(4-((5-(4-bromophenyl)-7-oxopyrazolo[1,5-a]pyrimidin-1(7H)-yl)methyl)-1H-1,2,3-triazol-1-yl)tetrahydro-2H-pyran-3,4,5-triyl triacetate] |  | 100 ± 8.01% | 100 ± 8.93% | 98.5 ± 2.89% |  |  |  |  |  |  |  |  |  |  |  |  |  | 
CC(=O)OC[C@@H]1O[C@H](n2cc(Cn3ccc4nc(-c5ccc6ccccc6c5)cc(=O)n43)nn2)[C@@H](OC(C)=O)[C@H](OC(C)=O)[C@H]1OC(C)=O (stereo in doubt) [Compound 29, (2S,3S,4R,5S,6S)-2-(Acetoxymethyl)-6-(4-((5-(naphthalen-2-yl)-7-oxopyrazolo[1,5-a]pyrimidin-1(7H)-yl)methyl)-1H-1,2,3-triazol-1-yl)tetrahydro-2H-pyran-3,4,5-triyl triacetate] |  | 89.1 ± 4.09% | 81.5 ± 2.58% | 88.4 ± 7.36% |  |  |  |  |  |  |  |  |  |  |  |  |  | 
